Tests used:
[1] = biological target: T1, 5-hydroxytryptamine receptor 1B (Homo sapiens, UniProt P28222); test: Displacement of specific [3H]5-HT binding to cloned human 5-hydroxytryptamine 1B receptor expressed in CHO cells; type: cell-based
Method in brief: (§1)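 Radioligand binding to human 5-HT1D and 5-HT1B receptors stably expressed in CHO cells. Radioligand was used at approximately its KD for each receptor. IC50 values are the logarithmic mean of 2–5 independent determinations, each run in duplicate. Maximum variance from the mean of log(IC50) was 4%. Selectivity is IC50(1B)/IC50(1D).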

[2] = biological target: T2, 5-hydroxytryptamine receptor 1D (Homo sapiens, UniProt P28221); test: Displacement of specific [3H]5-HT binding to cloned human 5-hydroxytryptamine 1D receptor expressed in CHO cells; type: cell-based; method in brief: as §1
T2 sequence (P28221 whole entry): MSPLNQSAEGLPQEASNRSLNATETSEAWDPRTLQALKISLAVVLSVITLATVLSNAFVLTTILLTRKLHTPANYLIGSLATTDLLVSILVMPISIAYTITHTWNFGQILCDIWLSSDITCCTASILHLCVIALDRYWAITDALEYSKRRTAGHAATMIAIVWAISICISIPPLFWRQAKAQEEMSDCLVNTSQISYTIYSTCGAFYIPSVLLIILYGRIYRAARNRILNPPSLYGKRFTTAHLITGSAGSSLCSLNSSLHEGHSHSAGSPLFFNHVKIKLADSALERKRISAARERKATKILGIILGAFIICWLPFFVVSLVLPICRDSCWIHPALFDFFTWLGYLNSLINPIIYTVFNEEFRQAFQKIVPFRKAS

[3] = biological target: Serotonin 1 receptors; 5-HT1B & 5-HT1D (Homo sapiens) (UniProt P28222+P28221); test: Selectivity towards 5-HT1D and to that of 5-HT1B in CHO cells; type: cell-based; method in brief: as §1
[4] = biological target: T1, 5-hydroxytryptamine receptor 1B; test: Agonist-induced [35S]GTP-gamma-S, binding in CHO cells stably transfected with human 5-hydroxytryptamine 1B receptor; type: functional, cell-based
Method in brief: (§2)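 [35S]GTPγS binding stimulated by agonist, measured in CHO cells stably transfected with the human 5-HT1D or 5-HT1B receptor. EC50 values are the logarithmic mean of 2–3 independent determinations. Maximum variance of individual log(EC50) values from the mean was 4%.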

[5] = biological target: T1, 5-hydroxytryptamine receptor 1B; test: Efficacy was evaluated relative to human 5-HT1B receptor using [35S]GTP-gamma-S, as radioligand; type: functional
[6] = biological target: T2, 5-hydroxytryptamine receptor 1D; test: Agonist-induced [35S]GTP-gamma-S, binding in CHO cells stably transfected with human 5-hydroxytryptamine 1D receptor; type: functional, cell-based; method in brief: as §2
[7] = biological target: T2, 5-hydroxytryptamine receptor 1D; test: Efficacy was evaluated relative to human 5-hydroxytryptamine 1D receptor using [35S]GTP-gamma-S, as radioligand; type: functional
[8] = pKa value by potentiometric method; type: physicochemical
Method in brief: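 Potentiometric titration in MeOH–H2O cosolvent with ionic strength set by 0.15 M KCl. Three titrations at different water/cosolvent ratios gave psKa values. Aqueous pKa was obtained by Yasuda–Shedlovsky extrapolation to 100% water, plotting psKa + log[H2O] against 1/ε.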

Rattus norvegicus [9] = test: Oral absorption study in rat plasma obtained from hepatic portal vein after 2 hours of administration of 3 mg/kg orally; type: functional, organism-based; parameters: dose 3 mg/kg
Method in brief: (§3)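 Male Sprague–Dawley rats, fasted overnight and with no surgery, received 3 mg/kg orally as a 0.6 mg/mL solution in PEG 400:5 mM HCl (25:75 v/v). Terminal blood was taken from the heart and hepatic portal vein under isoflurane at 0.5 and 2 h, three rats per time point. Plasma drug was measured by electrospray mass spectrometry. Values are mean ± SEM.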

Rattus norvegicus [10] = test: Oral absorption study in rat plasma obtained from cardiac blood samples after 0.5 hours of administration of 3 mg/kg orally; type: functional, organism-based; parameters: dose 3 mg/kg; method in brief: as §3
Rattus norvegicus [11] = test: Oral absorption study in rat plasma obtained from cardiac blood samples after 2 hours of administration of 3 mg/kg orally; type: functional, organism-based; parameters: dose 3 mg/kg; method in brief: as §3
Rattus norvegicus [12] = test: Oral absorption study in rat plasma obtained from hepatic portal vein after 0.5 hours of administration of 3 mg/kg orally; type: functional, organism-based; parameters: dose 3 mg/kg; method in brief: as §3

T1 sequence (P28222 whole entry): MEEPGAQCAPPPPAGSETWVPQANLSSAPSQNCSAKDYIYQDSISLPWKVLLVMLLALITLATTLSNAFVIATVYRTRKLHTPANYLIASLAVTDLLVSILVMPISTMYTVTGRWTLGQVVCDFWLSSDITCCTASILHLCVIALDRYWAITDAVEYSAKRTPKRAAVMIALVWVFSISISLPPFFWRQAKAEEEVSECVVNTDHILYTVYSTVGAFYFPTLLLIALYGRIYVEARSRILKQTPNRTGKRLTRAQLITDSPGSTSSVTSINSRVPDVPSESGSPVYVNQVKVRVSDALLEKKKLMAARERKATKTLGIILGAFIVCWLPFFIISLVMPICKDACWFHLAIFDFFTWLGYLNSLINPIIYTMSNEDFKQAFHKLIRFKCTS

| Compound | IC50 [1] [µM] | IC50 [2] [µM] | Selectivity [3] | other results |
| --- | --- | --- | --- | --- |
| FC(F)(Cc1c[nH]c2ccc(-n3cnnc3)cc12)CN1CCC(CCc2ccccc2)CC1 | 5.8 | 0.056 | 104 |  |
| FC(F)(Cc1c[nH]c2ccc(-n3cnnc3)cc12)CN1CCC(COc2ccccc2)CC1 | 7.2 | 0.28 | 26 |  |
| Fc1ccccc1CC1(F)CCN(CCCc2c[nH]c3ccc(-n4cnnc4)cc23)CC1 | 0.0031 | 0.0001 |  |  |
| CC(CN1CCN(CC(F)Cc2c[nH]c3ccc(-n4cnnc4)cc23)CC1)c1ccc(F)cc1 (centres undefined) | 0.31 | 0.001 | 310 | EC50 [4]: 1.7 µM; Efficacy [5]: 79%; EC50 [6]: 0.0016 µM; Efficacy [7]: 106% |
| CC(CN1CCN(CC(F)Cc2c[nH]c3ccc(-n4cnnc4)cc23)CC1)c1cccc(F)c1 (centres undefined) | 0.28 | 0.0009 | 311 | EC50 [4]: 1.5 µM; Efficacy [5]: 87%; EC50 [6]: 0.0019 µM; Efficacy [7]: 112% |
| FC(Cc1c[nH]c2ccc(-n3cnnc3)cc12)CN1CCC(OCc2ccccc2)CC1 (centres undefined) | 3 | 0.03 | 100 |  |
| Fc1cccc(CC2(F)CCN(CCCc3c[nH]c4ccc(-n5cnnc5)cc34)CC2)c1 | 0.0053 | 0.0004 | 13 |  |
| CC(CC1(F)CCN(CCCc2c[nH]c3ccc(-n4cnnc4)cc23)CC1)c1ccccc1 (centres undefined) | 0.028 | 0.0006 | 47 | EC50 [4]: 0.51 µM; Efficacy [5]: 85%; EC50 [6]: 0.0026 µM; Efficacy [7]: 86% |
| Fc1ccccc1CCN1CCN(CC(F)Cc2c[nH]c3ccc(-n4cnnc4)cc23)CC1 (centres undefined) | 0.52 | 0.0047 | 111 |  |
| FC(Cc1c[nH]c2ccc(-n3cnnc3)cc12)CN1CCN(CCc2ccccc2)CC1 (centres undefined) | 0.93 | 0.0068 | 137 |  |
| CN(Cc1ccccc1C(F)(F)F)[C@H]1CCN(CCCc2c[nH]c3ccc(-n4cnnc4)cc23)C[C@@H]1F | 0.22 | 0.013 | 17 | pKa [8]: 6.9 |
| Fc1ccc(CCN2CCN(CC(F)Cc3c[nH]c4ccc(-n5cnnc5)cc34)CC2)cc1 (centres undefined) | 0.54 | 0.0055 | 98 |  |
| Fc1cccc(CCN2CCN(CC(F)Cc3c[nH]c4ccc(-n5cnnc5)cc34)CC2)c1 (stereo in doubt; 28) [listing 1 of 2 here] |  |  | 196 |  |
| CN(Cc1ccccc1)C1CCN(CC(F)(F)Cc2c[nH]c3ccc(-n4cnnc4)cc23)CC1 | 2.1 | 0.035 | 60 |  |
| Fc1ccc(CCC2(F)CCN(CCCc3c[nH]c4ccc(-n5cnnc5)cc34)CC2)cc1 | 0.025 | 0.001 | 25 |  |
| CC(CN1CCN(CC(F)(F)Cc2c[nH]c3ccc(-n4cnnc4)cc23)CC1)c1ccccc1 (centres undefined) | 1.8 | 0.0062 | 290 | EC50 [4]: 5.1 µM; Efficacy [5]: 53%; EC50 [6]: 0.016 µM; Efficacy [7]: 123% |
| F[C@@H]1CN(CCCc2c[nH]c3ccc(-n4cnnc4)cc23)CC[C@@H]1NCc1ccccc1C(F)(F)F | 0.3 | 0.013 | 23 |  |

| Compound | IC50 [1] [µM] | IC50 [2] [µM] | Selectivity [3] | other results |
| --- | --- | --- | --- | --- |
| FC(F)(Cc1c[nH]c2ccc(-n3cnnc3)cc12)CN1CCC(Cc2ccccc2)CC1 | 1.3 | 0.078 | 17 | pKa [8]: 6.7 |
| FC1(CCc2ccccc2)CCN(CCCc2c[nH]c3ccc(-n4cnnc4)cc23)CC1 | 0.049 | 0.002 | 25 |  |
| Fc1cccc(CCN2CCN(C[C@@H](F)Cc3c[nH]c4ccc(-n5cnnc5)cc34)CC2)c1 | 0.68 | 0.0058 | 117 |  |
| CC(CN1CCN(CC(F)Cc2c[nH]c3ccc(-n4cnnc4)cc23)CC1)c1ccccc1F (centres undefined) | 0.38 | 0.001 | 380 |  |
| Fc1cccc(CCN2CCN(CC(F)Cc3c[nH]c4ccc(-n5cnnc5)cc34)CC2)c1 (stereo in doubt; 25) [listing 1 of 2 here] | 1.2 | 0.0035 |  | EC50 [4]: 0.81 µM; EC50 [6]: 0.0038 µM |
| CC(CN1CCN(CC(F)(F)Cc2c[nH]c3ccc(-n4cnnc4)cc23)CC1)c1ccc(F)cc1 (centres undefined) | 1 | 0.0018 | 556 |  |
| Fc1cccc(CCC2(F)CCN(CCCc3c[nH]c4ccc(-n5cnnc5)cc34)CC2)c1 | 0.022 | 0.0007 | 31 | EC50 [4]: 0.44 µM; Efficacy [5]: 88%; EC50 [6]: 0.005 µM |
| CN(Cc1ccccc1C(F)(F)F)[C@H]1CCN(CCCc2c[nH]c3ccc(-n4cnnc4)cc23)C[C@H]1F | 0.22 | 0.0093 | 24 | pKa [8]: 7.7 |
| FC1(Cc2ccccc2)CCN(CCCc2c[nH]c3ccc(-n4cnnc4)cc23)CC1 | 0.015 | 0.0009 | 17 | EC50 [4]: 0.066 µM; Efficacy [5]: 67%; EC50 [6]: 0.0004 µM; pKa [8]: 8.8; Plasma concentration (Rattus norvegicus [9]): 273 ng/mL; Plasma concentration (Rattus norvegicus [10]): 52 ng/mL; Plasma concentration (Rattus norvegicus [11]): 35 ng/mL; Plasma concentration (Rattus norvegicus [12]): 570 ng/mL |
| Fc1cccc(CCN2CCN(CC(F)Cc3c[nH]c4ccc(-n5cnnc5)cc34)CC2)c1 (stereo in doubt; 28) [listing 2 of 2 here] | 1 | 0.0051 |  |  |
| F[C@H]1CN(CCCc2c[nH]c3ccc(-n4cnnc4)cc23)CC[C@@H]1NCc1ccccc1C(F)(F)F | 0.17 | 0.005 | 34 |  |
| CN(Cc1ccccc1)[C@H]1CCN(CCCc2c[nH]c3ccc(-n4cnnc4)cc23)C[C@H]1F | 0.22 | 0.012 | 18 | pKa [8]: 8; Plasma concentration (Rattus norvegicus [9]): 136 ng/mL; Plasma concentration (Rattus norvegicus [10]): 2 ng/mL; Plasma concentration (Rattus norvegicus [11]): 3 ng/mL; Plasma concentration (Rattus norvegicus [12]): 216 ng/mL |
| CN(Cc1ccccc1)[C@H]1CCN(CCCc2c[nH]c3ccc(-n4cnnc4)cc23)C[C@@H]1F | 0.013 | 0.0021 | 6 |  |
| CN(Cc1ccccc1)C1CCN(CC(F)Cc2c[nH]c3ccc(-n4cnnc4)cc23)CC1 (centres undefined) | 1.2 |  | 22 | EC50 [4]: 10.3 µM; Efficacy [5]: 59%; pKa [8]: 8.5; Plasma concentration (Rattus norvegicus [9]): 217 ng/mL; Plasma concentration (Rattus norvegicus [10]): 2 ng/mL; Plasma concentration (Rattus norvegicus [11]): 10 ng/mL; Plasma concentration (Rattus norvegicus [12]): 57 ng/mL |
| Fc1ccccc1CCC1(F)CCN(CCCc2c[nH]c3ccc(-n4cnnc4)cc23)CC1 | 0.016 | 0.0008 | 20 |  |
| Fc1cccc(CCN2CCN(CC(F)Cc3c[nH]c4ccc(-n5cnnc5)cc34)CC2)c1 (stereo in doubt; 25) [listing 2 of 2 here] |  |  | 343 | Efficacy [5]: 25% |
| OC(Cc1c[nH]c2ccc(-n3cnnc3)cc12)CN1CCN(Cc2ccccc2)CC1 (centres undefined) | 0.36 | 0.0018 | 200 |  |
